Assay results as given in paper PMC9890357 (Food Science of Animal Resources, 2023).
No end group written: not given here.

How the values were obtained:
[1] = synthetic ACE inhibitor drugs; ref Lee and Hur, 2017; cited from earlier work
ACE = conditions: peptides with C-terminal Tyr residues; ref Chen et al., 2009; Erdmann et al., 2006; Ko et al., 2012; Liu et al., 2021; Yu et al., 2019; cited from earlier work
[2] = target: ACE (angiotensin I-converting enzyme) (Homo sapiens, UniProt P12821); experiment: ACE inhibition activity; type: biochemical
Chain of ACE (angiotensin I-converting enzyme) (P12821 30-1306, species assumed): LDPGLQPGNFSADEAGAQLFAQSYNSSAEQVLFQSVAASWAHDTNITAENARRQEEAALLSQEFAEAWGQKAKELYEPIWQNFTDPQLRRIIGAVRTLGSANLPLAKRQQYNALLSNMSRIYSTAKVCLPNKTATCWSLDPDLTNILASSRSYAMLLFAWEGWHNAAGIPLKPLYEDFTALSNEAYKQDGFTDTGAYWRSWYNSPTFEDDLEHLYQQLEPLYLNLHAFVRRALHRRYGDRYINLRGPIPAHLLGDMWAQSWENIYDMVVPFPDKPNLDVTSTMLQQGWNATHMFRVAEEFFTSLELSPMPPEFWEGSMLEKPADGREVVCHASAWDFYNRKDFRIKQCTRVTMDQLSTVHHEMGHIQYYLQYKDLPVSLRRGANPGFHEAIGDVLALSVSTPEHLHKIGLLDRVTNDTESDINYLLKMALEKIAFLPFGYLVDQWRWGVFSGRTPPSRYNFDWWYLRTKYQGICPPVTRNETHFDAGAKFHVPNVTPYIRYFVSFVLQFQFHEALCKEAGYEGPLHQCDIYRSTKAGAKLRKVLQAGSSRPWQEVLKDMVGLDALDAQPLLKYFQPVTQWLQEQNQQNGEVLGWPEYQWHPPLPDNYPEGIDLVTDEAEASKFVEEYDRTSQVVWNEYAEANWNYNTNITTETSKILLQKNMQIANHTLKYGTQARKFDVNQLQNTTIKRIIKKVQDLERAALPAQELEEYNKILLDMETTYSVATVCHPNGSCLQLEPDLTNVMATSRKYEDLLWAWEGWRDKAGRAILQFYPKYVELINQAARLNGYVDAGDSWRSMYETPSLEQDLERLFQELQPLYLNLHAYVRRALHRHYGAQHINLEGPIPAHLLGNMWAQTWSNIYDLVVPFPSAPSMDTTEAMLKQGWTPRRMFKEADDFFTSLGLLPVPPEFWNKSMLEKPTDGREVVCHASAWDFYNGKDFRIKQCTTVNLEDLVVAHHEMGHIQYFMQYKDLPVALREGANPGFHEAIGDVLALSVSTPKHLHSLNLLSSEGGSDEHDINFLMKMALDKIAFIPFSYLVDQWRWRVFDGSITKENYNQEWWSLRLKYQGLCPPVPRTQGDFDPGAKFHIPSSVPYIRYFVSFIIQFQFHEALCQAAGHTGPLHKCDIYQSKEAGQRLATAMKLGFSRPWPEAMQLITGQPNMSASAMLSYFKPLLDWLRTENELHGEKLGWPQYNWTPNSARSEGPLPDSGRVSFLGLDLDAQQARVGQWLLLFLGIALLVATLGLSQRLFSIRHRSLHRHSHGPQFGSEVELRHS
Outline: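 Commercial ACE kit-WST run according to the manufacturer's protocol. The test compound was a peptide purified from an alcalase hydrolysate of velvet antler (<5 kDa ultrafiltration fraction, then Sephadex G-25, then reverse-phase HPLC) and lyophilized. Results are reported as mean±SD. Groups were compared by one-way ANOVA with Duncan's multiple range test, with significance at p<0.05.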

| Molecule | side effects [1] | ACE inhibitory activity (in words) (ACE) | other results |
| --- | --- | --- | --- |
| CCOC(=O)[C@H](CCc1ccccc1)N[C@H]1CCc2ccccc2N(CC(=O)O)C1=O [benazepril] | headaches, insomnia, fatigue, and increased blood potassium levels | – | – |
| C[C@H](CS)C(=O)N1CCC[C@H]1C(=O)O [captopril] | headaches, insomnia, fatigue, and increased blood potassium levels | – | – |
| CCOC(=O)[C@H](CCc1ccccc1)N[C@@H](C)C(=O)N1CCC[C@H]1C(=O)O [enalapril] | headaches, insomnia, fatigue, and increased blood potassium levels | – | – |
| Arg-Val-Tyr | – | potent ACE inhibitory activities | – |
| DNRYY [DNRYY, Asp-Asn-Arg-Tyr-Tyr] | – | – | IC50 [2]: 3.72 µM; inhibition at 1.75 µM ([2]; read-out: ACE inhibition): 23.6%; inhibition at 3.5 µM ([2]; read-out: ACE inhibition): 48.1%; inhibition at 7 µM ([2]; read-out: ACE inhibition): 69.8%; inhibition at 14 µM ([2]; read-out: ACE inhibition): 89.5% |
| Ile-Tyr | – | potent ACE inhibitory activities | – |
| Met-Tyr | – | potent ACE inhibitory activities | – |
| Val-Tyr | – | potent ACE inhibitory activities | – |
